The record followed here is ChEMBL document CHEMBL1140996, “Synthesis and in vitro antibacterial activity of new steroidal thiosemicarbazone derivatives” (2008).

SMILES strings stand for the structures. ≈ marks a conversion by molar mass, not a printed value.

Assay [1] concerns Staphylococcus aureus. The assay can be described thus: Antibacterial activity against Staphylococcus aureus at 10 to 100 ug/mL after 18 hrs by halo zone test. It is filed as functional. The procedure, abridged: (§1)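 Disk diffusion (halo zone). Strains subcultured in BHI, 18 h at 37 °C. Cells suspended in saline by McFarland to about 10^5 CFU/mL, mixed with antibiotic agar at 40 °C and plated. 6.0 mm paper disks loaded with DMSO-stock dilutions of 10, 20, 25, 50 and 100 per mL. Inhibition zone diameter (mm) read after 18 h at 36 °C. Amoxicillin (30) disk positive control, DMSO disk negative control.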

Assay [2] has as its system Staphylococcus aureus. The assay can be described thus: Antibacterial activity against Staphylococcus aureus after 18 hrs by macro dilution test. It is filed as functional. The gist of the method: (§2)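 Macro-dilution broth test. Each tube received a 24 h old inoculum, standard inoculum about 10^5 CFU/mL. Incubated 18 h at 37 °C. MIC taken visually as the lowest concentration preventing visible growth. Amoxicillin positive control, DMSO negative control.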

Assay [3] concerns Salmonella typhimurium. Kind of assay: Antibacterial activity against Salmonella Typhimurium after 18 hrs by macro dilution test. It is filed as functional, Salmonella enterica subsp. enterica serovar Typhimurium. The note with it: Salmonella enterica. The procedure, abridged: as §2
The test system of assay [4] is Streptococcus pyogenes. The assay can be described thus: Antibacterial activity against Streptococcus pyogenes at 10 to 100 ug/mL after 18 hrs by halo zone test. The format is functional. The gist of the method:
as §1

The subject of assay [5] is Salmonella typhimurium. Kind of assay: Antibacterial activity against Salmonella Typhimurium at 10 to 100 ug/mL after 18 hrs by halo zone test. The format is functional, Salmonella enterica subsp. enterica serovar Typhimurium. The procedure, abridged: as §1
Assay [6] concerns Streptococcus pyogenes. The assay can be described thus: Antibacterial activity against Streptococcus pyogenes after 18 hrs by macro dilution test. It is filed as functional. The gist of the method: as §2
Assay [7] relates to Escherichia coli. The assay can be described thus: Antibacterial activity against Escherichia coli at 10 to 100 ug/mL after 18 hrs by halo zone test. The format is functional. The procedure, abridged: as §1
Assay [8] relates to Escherichia coli. The assay can be described thus: Antibacterial activity against Escherichia coli after 18 hrs by macro dilution test. It is filed as functional. The gist of the method: as §2

As a reminder, the MIC is the lowest concentration found to suppress growth. A low value points to greater potency. Consider `CC(C)CCC[C@@H](C)[C@H]1CC[C@H]2[C@@H]3/C(=N/NC(=S)NC4CCCC4)C=C4CCCC[C@]4(C)[C@H]3CC[C@]12C`, for which the “inhibition zone (IZ)” value is reported as 10.4 mm in assay [1], 9.5 mm in assay [4], 9.2 mm in assay [5] and 9.4 mm in assay [7]. Moreover, the MIC was determined as 256 µg/mL (≈ 487 µM) in assay [2], 128 µg/mL (≈ 243 µM) in assay [3], 128 µg/mL (≈ 243 µM) in assay [6] and 256 µg/mL (≈ 487 µM) in assay [8].
`CC(C)CCC[C@@H](C)[C@H]1CC[C@H]2[C@@H]3/C(=N/NC(=S)NC4CCCCC4)C=C4C[C@@H](Cl)CC[C@]4(C)[C@H]3CC[C@]12C`: the “inhibition zone (IZ)” value is 13.4 mm in assay [1], 12.2 mm in assay [4], 14.4 mm in assay [5] and 11.8 mm in assay [7]. Further, the MIC was determined as 32 µg/mL (≈ 55.7 µM) in assay [2], 128 µg/mL (≈ 223 µM) in assay [3], 64 µg/mL (≈ 111 µM) in assay [6] and 64 µg/mL (≈ 111 µM) in assay [8].
Regarding `CC(C)CCC[C@@H](C)[C@H]1CC[C@H]2[C@@H]3/C(=N/NC(=S)NC4CCCCCCC4)C=C4C[C@@H](Cl)CC[C@]4(C)[C@H]3CC[C@]12C`, the “inhibition zone (IZ)” value in assay [1] is recorded as 15.6 mm; in assay [4] it was 14 mm; in assay [5], 14.6 mm; in assay [7], 12.4 mm. Moreover, the MIC in assay [2] turned out to be 64 µg/mL (≈ 106 µM); in assay [3], 128 µg/mL (≈ 212 µM); in assay [6], 128 µg/mL (≈ 212 µM); in assay [8], 64 µg/mL (≈ 106 µM).
Take `CC(C)CCC[C@@H](C)[C@H]1CC[C@H]2[C@@H]3/C(=N/NC(=S)NC4CCCC4)C=C4C[C@@H](Cl)CC[C@]4(C)[C@H]3CC[C@]12C`: the “inhibition zone (IZ)” value is 16.2 mm in assay [1], 13.4 mm in assay [4], 12.5 mm in assay [5] and 15.6 mm in assay [7]. The MIC in assay [2] turned out to be 64 µg/mL (≈ 114 µM); in assay [3], 128 µg/mL (≈ 228 µM); in assay [6], 64 µg/mL (≈ 114 µM); in assay [8], 64 µg/mL (≈ 114 µM).
For `CC(=O)O[C@H]1CC[C@@]2(C)C(=C/C(=N\NC(=S)NC3CCCCCCC3)[C@H]3[C@@H]4CC[C@H]([C@H](C)CCCC(C)C)[C@@]4(C)CC[C@@H]32)C1`, the “inhibition zone (IZ)” value in assay [1] is reported as 12.6 mm; in assay [4], 11.4 mm; in assay [5], 13.6 mm; in assay [7], 13.8 mm. Also, the MIC in assay [2] was 128 µg/mL (≈ 204 µM); in assay [3] it was 128 µg/mL (≈ 204 µM); in assay [6], 64 µg/mL (≈ 102 µM); in assay [8] it was 128 µg/mL (≈ 204 µM).
For `CC(C)CCC[C@@H](C)[C@H]1CC[C@H]2[C@@H]3/C(=N/NC(=S)NC4CCCCCCC4)C=C4CCCC[C@]4(C)[C@H]3CC[C@]12C`, the “inhibition zone (IZ)” value came out at 9.9 mm in assay [1], 11.3 mm in assay [4], 10.2 mm in assay [5] and 10 mm in assay [7]. Further, the MIC in assay [2] was determined as 256 µg/mL (≈ 451 µM); in assay [3], 128 µg/mL (≈ 225 µM); in assay [6] it was 128 µg/mL (≈ 225 µM); in assay [8] it was 256 µg/mL (≈ 451 µM).
Regarding `CC(C)CCC[C@@H](C)[C@H]1CC[C@H]2[C@@H]3/C(=N/NC(=S)NC4CCCCC4)C=C4CCCC[C@]4(C)[C@H]3CC[C@]12C`, the “inhibition zone (IZ)” value in assay [1] amounted to 10.2 mm; in assay [4], 9.2 mm; in assay [5], 10.4 mm; in assay [7] it was 7.8 mm. The minimal inhibitory concentration (MIC) in assay [2] was 128 µg/mL (≈ 237 µM); in assay [3], 256 µg/mL (≈ 474 µM); in assay [6], 256 µg/mL (≈ 474 µM); in assay [8] it was 128 µg/mL (≈ 237 µM).
With `CC(=O)O[C@H]1CC[C@@]2(C)C(=C/C(=N\NC(=S)NC3CCCCC3)[C@H]3[C@@H]4CC[C@H]([C@H](C)CCCC(C)C)[C@@]4(C)CC[C@@H]32)C1`, the “inhibition zone (IZ)” value in assay [1] came to 14.6 mm; in assay [4], 16.8 mm; in assay [5], 14.5 mm; in assay [7], 13.2 mm. Moreover, the MIC was 64 µg/mL (≈ 107 µM) in assay [2], 64 µg/mL (≈ 107 µM) in assay [3], 64 µg/mL (≈ 107 µM) in assay [6] and 32 µg/mL (≈ 53.5 µM) in assay [8].
In the case of `CC1(C)S[C@@H]2[C@H](NC(=O)[C@H](N)c3ccc(O)cc3)C(=O)N2[C@H]1C(=O)O` [AMOXICILLIN], the “inhibition zone (IZ)” value came out at 21 mm in assay [1], 22.2 mm in assay [4], 25.2 mm in assay [5] and 20 mm in assay [7]. For the same compound, the minimum inhibitory concentration (MIC) in assay [2], in assay [3], in assay [6] and in assay [8] was 32 µg/mL (≈ 87.6 µM) throughout.
With `CC(=O)O[C@H]1CC[C@@]2(C)C(=C/C(=N\NC(=S)NC3CCCC3)[C@H]3[C@@H]4CC[C@H]([C@H](C)CCCC(C)C)[C@@]4(C)CC[C@@H]32)C1`, the “inhibition zone (IZ)” value is 12.5 mm in assay [1], 11.8 mm in assay [4], 14.6 mm in assay [5] and 12.4 mm in assay [7]. Also, the MIC in assay [2] came out at 32 µg/mL (≈ 54.8 µM); in assay [3] it was 64 µg/mL (≈ 110 µM); in assay [6] it was 64 µg/mL (≈ 110 µM); in assay [8] it was 32 µg/mL (≈ 54.8 µM).
